In ChEMBL document CHEMBL1140245, “Identification of antitumor activity of pyrazole oxime ethers” (Bioorg Med Chem Lett, 2005):
Converted amounts (≈) assume the structure as drawn.

Experiments:
[1] = tested on: HCT-15; assay: Cytotoxic activity against HCT15 cell line (human colon solid tumor cell line); type: functional, cell-based
[2] = tested on: XF498; assay: Cytotoxic activity against XF498 cell line (human CNS solid tumor); type: functional, cell-based
[3] = tested on: SK-MEL-2; assay: Cytotoxic activity against SKMEL-2 cell line; type: functional, cell-based, Homo sapiens
[4] = tested on: SK-OV-3; assay: Cytotoxic activity against SKOV-3 cell line (human solid ovarian tumor cell line); type: functional, cell-based
[5] = tested on: A549; assay: Cytotoxic activity against A549 cell line (non-small cell lung carcinoma); type: functional, cell-based, Homo sapiens
[6] = tested on: HepG2; assay: In vitro antiproliferative activity against HepG2 cell line (human liver tumor) at 1 uM concentration; type: functional
In short: (§1)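 Each cell line was exposed to test compound at a single concentration of 1 µM, and activity was reported as percent inhibition.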

[7] = tested on: MCF7; assay: In vitro antiproliferative activity against MCF-7 cell line (human breast tumor) at 1 uM concentration; type: functional; in short: as §1
[8] = tested on: A549; assay: In vitro antiproliferative activity against A549 cell line (human lung tumor) at 1 uM concentration; type: functional; in short: as §1
[9] = tested on: MKN-45; assay: In vitro antiproliferative activity against MKN45 cell line (human stomach tumor) at 1 uM concentration; type: functional; in short: as §1
[10] = Homo sapiens, HCT-15, read-out: IC50
[11] = Homo sapiens, XF498, read-out: IC50
[12] = Homo sapiens, SK-MEL-2, read-out: IC50
[13] = Homo sapiens, SK-OV-3, read-out: IC50
[14] = Homo sapiens, A549, read-out: IC50

| Compound | IC50 [1, 10] [mg/L] | IC50 [2, 11] [mg/L] | IC50 [3, 12] [mg/L] | IC50 [4, 13] [mg/L] | IC50 [5, 14] [mg/L] | inhibition at 1 µM [6] [%] | inhibition at 1 µM [7] [%] | inhibition at 1 µM [8] [%] | inhibition at 1 µM [9] [%] | other results |
| --- | --- | --- | --- | --- | --- | --- | --- | --- | --- | --- |
| Cc1nn(C)c(Sc2ccccc2)c1/C=N/OCc1ccc(C(=O)OC(C)(C)C)cc1 | 0.26 (≈ 0.594 µM) | 0.28 (≈ 0.64 µM) | 4.91 (≈ 11.2 µM) | 0.92 (≈ 2.1 µM) | 0.13 (≈ 0.297 µM) | – | – | – | – | – |
| CCOC(=O)c1ccc(CO/N=C/c2c(C)nn(-c3ccccc3)c2Oc2ccc(Cl)cc2)cc1 | – | – | – | – | – | -31.8 | 12 | -9.9 | -17.8 | – |
| Cc1nn(C)c(Oc2ccccc2)c1/C=N/OCCN1CCCC1 | – | – | – | – | – | -25 | 7.7 | -8.2 | -24.2 | – |
| Cc1nn(C)c(-n2ccnc2)c1/C=N/OCc1ccc(C(=O)OC(C)(C)C)cc1 | 8.67 (≈ 21.9 µM) | 8.15 (≈ 20.6 µM) | 9.35 (≈ 23.6 µM) | 14.1 (≈ 35.6 µM) | 5.93 (≈ 15 µM) | – | – | – | – | – |
| Cc1nn(C)c(-n2ccc3ccccc32)c1/C=N/OCc1ccc(C(=O)OC(C)(C)C)cc1 | 1.57 (≈ 3.53 µM) | 1.61 (≈ 3.62 µM) | 26.5 (≈ 59.6 µM) | 2.07 (≈ 4.66 µM) | 0.43 (≈ 0.967 µM) | – | – | – | – | – |
| Cc1nn(C)c(Oc2ccccc2)c1/C=N/OCc1ccc([N+](=O)[O-])cc1 | – | – | – | – | – | -2.8 | 24 | 39.4 | 18.3 | – |
| Cc1nn(C)c(Oc2ccccc2)c1/C=N/OCCN1CCN(Cc2ccc(C(=O)OC(C)(C)C)cc2)CC1 | – | – | – | – | – | 19.8 | 32 | 44.7 | 19.2 | – |
| Cc1nn(C)c(Oc2ccccc2)c1/C=N/OCCN1CCN(Cc2ccccc2)CC1 | – | – | – | – | – | 6.7 | 23.4 | 28.4 | 10.5 | – |
| Cc1nn(C)c(Oc2ccccc2)c1/C=N/OCc1ccc(C(F)(F)F)cc1 | – | – | – | – | – | 5.8 | 30.5 | 34.7 | 11 | – |
| Cc1c(CO/N=C/c2c(-c3ccccc3)nn(-c3ccccc3)c2Oc2ccc(Cl)cc2)cccc1-c1ccccc1 | – | – | – | – | – | -14.8 | -17.5 | -10.1 | -15 | – |
| Cc1nn(C)c(-n2cccc2)c1/C=N/OCc1ccc(C(=O)OC(C)(C)C)cc1 | 2.48 (≈ 6.29 µM) | 2.67 (≈ 6.77 µM) | 24.9 (≈ 63.1 µM) | 3.91 (≈ 9.91 µM) | 1.64 (≈ 4.16 µM) | – | – | – | – | – |
| COc1ccc(CO/N=C/c2c(C)nn(C)c2Oc2ccc(Cl)cc2)cc1 | – | – | – | – | – | 13.9 | 37 | 43.9 | 28.1 | – |
| CC(C)c1nn(-c2ccccc2)c(Oc2ccc(Cl)cc2)c1/C=N/OCc1ccc(C(F)(F)F)cc1 | – | – | – | – | – | -2.2 | -1.9 | -12.1 | -15.4 | – |
| Cc1nn(C)c(N(C)C)c1/C=N/OCc1ccc(C(=O)OC(C)(C)C)cc1 | 6.22 (≈ 16.7 µM) | 3.87 (≈ 10.4 µM) | 23.9 (≈ 64.3 µM) | 9.06 (≈ 24.3 µM) | 2.76 (≈ 7.41 µM) | – | – | – | – | – |
| Cc1nn(C)c(N2CCCC2)c1/C=N/OCc1ccc(C(=O)OC(C)(C)C)cc1 | 0.1 (≈ 0.251 µM) | 0.12 (≈ 0.301 µM) | 14.4 (≈ 36.2 µM) | 3.19 (≈ 8 µM) | 0.13 (≈ 0.326 µM) | – | – | – | – | – |
| COc1cccc2c1C(=O)c1c(O)c3c(c(O)c1C2=O)C[C@@](O)(C(=O)CO)C[C@@H]3O[C@H]1C[C@H](N)[C@H](O)[C@H](C)O1 [DOXORUBICIN] | 0.28 (≈ 0.515 µM) | 0.09 (≈ 0.166 µM) | 0.07 (≈ 0.129 µM) | 0.09 (≈ 0.166 µM) | 0.05 (≈ 0.092 µM) | – | – | – | – | – |
| Cc1nn(C)c(Oc2ccccc2)c1/C=N/OCc1ccc(C(=O)OC(C)(C)C)cc1 [FENPYROXYMATE] | 0.02 (≈ 0.0474 µM) | 0.04 (≈ 0.0949 µM) | 13.3 (≈ 31.5 µM) | 0.21 (≈ 0.498 µM) | 0.12 (≈ 0.285 µM) | – | – | – | – | – |
| CISPLATIN | – | – | – | – | – | – | – | – | – | IC50 ([1]; hct-15): 6.91 mg/L; IC50 ([2]; xf498): 3.47 mg/L; IC50 ([3]; sk-mel-2): 3.28 mg/L; IC50 ([4]; sk-ov-3): 3.42 mg/L; IC50 ([5]; a549): 3.09 mg/L |
